Bioassay records: PubChem, Johns Hopkins Ion Channel Center
KCNK3 block = human KCNK3 channel inhibition, primary screen; O14649; CHO-KCNK3 thallium flux, FluxOR fluorescence; active compounds read low; B-score at 10 µM; 0.84% of 340,000 active;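 active = B-score under library mean minus 4 SD, starting fluorescence ratio at most library mean plus 5 SD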;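 note: more negative B-score means stronger inhibition of thallium flux through KCNK3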
KCNK9 inh = blocks the human KCNK9 two-pore domain potassium channel. 1.2% of 310,000 active. HEK293 KCNK9, FluxOR thallium flux fluorescence; active compounds read low. B-score at 10 µM. Q9NPC2;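 active = ratio B-score over 3 SD below the library mean, with starting fluorescence within 5 SD of its mean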;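 note: negative B-score means less thallium flux so channel inhibition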
Target sequence (Q9NPC2 whole entry, looked up, the tested form may be a part): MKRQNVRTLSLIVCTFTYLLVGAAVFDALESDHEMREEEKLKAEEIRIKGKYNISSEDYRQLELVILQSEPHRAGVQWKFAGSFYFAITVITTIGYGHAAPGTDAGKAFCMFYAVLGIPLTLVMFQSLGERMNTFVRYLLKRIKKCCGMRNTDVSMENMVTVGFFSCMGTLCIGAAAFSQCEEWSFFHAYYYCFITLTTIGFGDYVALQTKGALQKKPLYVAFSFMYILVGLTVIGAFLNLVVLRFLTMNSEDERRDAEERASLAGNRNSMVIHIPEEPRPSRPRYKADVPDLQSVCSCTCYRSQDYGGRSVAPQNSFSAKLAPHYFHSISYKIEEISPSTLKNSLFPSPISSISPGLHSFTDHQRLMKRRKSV
hERG rescue = shields human hERG channel from block by proarrhythmic agents | Q12809 | activation (rescue from dofetilide block), less the hit threshold, % at 10 µM | 0.51% of 310,000 active | CHO-hERG, FluxOR thallium flux, dofetilide IC70 present;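 active = activation above the mean of controls blocked by dofetilide plus 5 SD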;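 note: thallium influx through hERG after potassium depolarization seen as dye fluorescence rise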
KCNQ1 block = blocks the human KCNQ1 potassium channel. AID 2642. 1.3% of 310,000 active. CHO-K1 KCNQ1, FluxOR thallium flux fluorescence; active compounds read high. P51787. B-score at 10 µM;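 active = compounds whose thallium flux B-score, printed positive for inhibition, exceeds three library SD while starting fluorescence stays within three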;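 note: channel opened by potassium depolarization with thallium stimulus after 20 min compound exposure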
KCNQ1 act = human KCNQ1 channel potentiation or activation; P51787; CHO-K1 KCNQ1, thallium flux FluxOR fluorescence; active compounds read high; B-score at 10 µM; 0.35% of 310,000 active; AID 2648;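 active = fluorescence ratio B-score, a plate-corrected score, at least three library SD, with initial intensity B-score within 5 SD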
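Doses: Single concentration per compound, DMSO matched to controls | Test system: KCNQ1-transfected CHO-K1 cells | Timing: 90 min dye loading and 20 min compound exposure, both at room temperature | Measured by: Kinetic FluxOR thallium fluorescence, 10-s 1-Hz baseline, 110-s post-stimulus read | Medium: Assay buffer with matched DMSO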
Kir21 block = Kir2.1 (mouse) channel inhibition; P35561; HEK293-Kir2.1, FluxOR thallium flux fluorescence; active compounds read low; B-score at 10 µM; 0.85% of 310,000 active; AID 1672;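 active = fluorescence ratio B-score at or below minus 3 SD of library scores, with starting-brightness B-score within 2 SD, cut at about -4.2 in these data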;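 note: channel flux triggered by added potassium and thallium sulfate stimulus; B-score of peak minus minimum fluorescence over baseline after thallium stimulus; more negative B-score means stronger Kir2.1 block with less thallium influx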
KCNK9 block conf = human KCNK9 inhibitor confirmation. shares compounds with KCNK9 inh. HEK293 KCNK9 cells, FluxOR thallium flux fluorescence. inhibition, % at 10 µM. 43% of 4,900 active. AID 492992;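 active = thallium signal inhibited by more than 5 SD of the compound-free buffer control wells, on both duplicate plates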;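 note: 0% = assay buffer control wells without compound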
Kir2-1 spec = selectivity of KCNK9 modulators against mouse Kir2.1; 4% of 4,900 active; inhibition, % at 10 µM; Kir2.1 cells, FluxOR thallium flux fluorescence; shares compounds with KCNK9 inh;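 active = thallium signal drop more than 5 SD beyond the mean of the no-compound control wells, seen in both duplicate plates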;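 note: signal is fluorescence rise after thallium addition divided by baseline fluorescence; plate controls were assay buffer only for no effect and full block by chlorpromazine control for full effect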
HEK293 Tl ctr = second counter-screen for KCNK9 modulators: effect in non-induced cells; shares compounds with KCNK9 inh; non-induced KCNK9-HEK293, FluxOR thallium flux; inhibition, % at 10 µM; 40% of 4,900 active; AID 492997;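 active = thallium signal drop beyond 5 SD of the untreated control mean, on both duplicate plates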;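 note: plate controls were buffer only IC0 wells for no effect and SID17386958 at its maximal inhibitory level for full effect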
Active calls of the source: *. Sampled rows, rich in hits. Any-hit rate of the full collection: about 3.7%.

For Cc1ccc(S(=O)(=O)Oc2ccc(/C=C3\C(=N)N4N=C(S(C)(=O)=O)SC4=NC3=O)cc2)cc1 the results were KCNK3 block inactive, KCNK9 inh inactive, hERG rescue -12, KCNQ1 block inactive, KCNQ1 act inactive, Kir21 block 0.05, KCNK9 block conf inactive, Kir2-1 spec inactive and HEK293 Tl ctr inactive.
COc1cc(CNC2CCCCCCC2)cc(Cl)c1OCC(N)=O was read as KCNK3 block inactive, KCNK9 inh inactive, hERG rescue -2, KCNQ1 block inactive, KCNQ1 act inactive and Kir21 block -0.99.
COc1cccc(C(=O)C2CCCN(Cc3cccc(-n4cccn4)c3)C2)c1 (stereo not given) was read as KCNK3 block inactive, KCNK9 inh inactive, hERG rescue -14, KCNQ1 block inactive, KCNQ1 act inactive, Kir21 block -1.1, KCNK9 block conf inactive, Kir2-1 spec inactive and HEK293 Tl ctr inactive.
`Cc1c(N2C(=O)c3ccccc3C2=O)c(=O)n(-c2ccccc2)n1C` gave KCNK3 block inactive, KCNK9 inh inactive, hERG rescue -6, KCNQ1 block inactive, KCNQ1 act inactive and Kir21 block -1.
COCCn1c(SCc2cccc([N+](=O)[O-])c2)nc2ccccc2c1=O was read as KCNK3 block inactive, KCNK9 inh -8.8*, hERG rescue -7, KCNQ1 block inactive, KCNQ1 act inactive, Kir21 block 1.4, KCNK9 block conf 64%*, Kir2-1 spec inactive and HEK293 Tl ctr 30%*.
`COc1ccccc1C1CCN(Cc2cccc3ccccc23)CC1` gave KCNK3 block inactive, KCNK9 inh inactive, hERG rescue -14, KCNQ1 block inactive, KCNQ1 act inactive, Kir21 block 0.84, KCNK9 block conf inactive, Kir2-1 spec inactive and HEK293 Tl ctr 27%*.
`COc1ccc(C(=O)C2CCCN(C(=O)c3cccc(Cn4cccn4)c3)C2)cc1F` (stereo not given) gave KCNK3 block inactive, KCNK9 inh inactive, hERG rescue -15, KCNQ1 block inactive, KCNQ1 act inactive, Kir21 block -1.2, KCNK9 block conf inactive, Kir2-1 spec inactive and HEK293 Tl ctr inactive.
For CC(C)C(=O)Nc1ccc(C(=O)c2ccccc2)cc1 the results were KCNK3 block inactive, KCNK9 inh inactive, hERG rescue -10, KCNQ1 block inactive, KCNQ1 act inactive and Kir21 block 0.08.
For Cc1cc(C(=O)NC2CC(C)(C)Cc3c2cnn3-c2ccc(F)cc2)no1 (stereo not given) the results were KCNK3 block inactive, KCNK9 inh inactive, hERG rescue -13, KCNQ1 block inactive, KCNQ1 act inactive and Kir21 block 1.6.
For COc1ccc(CC2(C)OC(c3ccc(Cl)cc3)=NN2C(C)=O)cc1 (stereo not given) the results were KCNK3 block inactive, KCNK9 inh inactive, hERG rescue -17, KCNQ1 block inactive, KCNQ1 act inactive, Kir21 block 0, KCNK9 block conf inactive, Kir2-1 spec inactive and HEK293 Tl ctr inactive.
Screening COc1ccccc1C(=O)Nc1cc(Cl)ccc1O returned KCNK3 block inactive, KCNK9 inh inactive, hERG rescue -5, KCNQ1 block inactive, KCNQ1 act inactive and Kir21 block 0.24.
Screening O=C(Nc1cccc(C(F)(F)F)c1)C1(c2ccccc2)CC1 returned KCNK3 block inactive, KCNK9 inh -12*, hERG rescue -11, KCNQ1 block inactive, KCNQ1 act inactive, Kir21 block 1.7, KCNK9 block conf 53%*, Kir2-1 spec inactive and HEK293 Tl ctr 37%*.
Screening COc1ccccc1OCCOCCOc1c(C)cc(C)cc1Br returned KCNK3 block inactive, KCNK9 inh inactive, hERG rescue -6, KCNQ1 block inactive, KCNQ1 act inactive, Kir21 block 1.6, KCNK9 block conf inactive, Kir2-1 spec inactive and HEK293 Tl ctr inactive.
For COc1ccc2cc(C(=O)C3CCCN(C(=O)c4cnn(C(C)C)c4)C3)ccc2c1 (stereo not given) the results were KCNK3 block inactive, KCNK9 inh inactive, hERG rescue -9, KCNQ1 block inactive, KCNQ1 act inactive, Kir21 block -0.95, KCNK9 block conf inactive, Kir2-1 spec inactive and HEK293 Tl ctr inactive.
CCOc1cccc(C(=O)NC(=S)Nc2ccccc2)c1 was read as KCNK3 block inactive, KCNK9 inh inactive, hERG rescue -5, KCNQ1 block inactive, KCNQ1 act inactive and Kir21 block -1.5.
`Cc1cc(Br)ccc1NC(=O)CN1C(=O)C2CC=CCC2C1=O` (stereo not given) gave KCNK3 block inactive.
Screening O=C1c2ccccc2CN1C(CO)Cc1ccccc1 (stereo not given) returned KCNK3 block inactive, KCNK9 inh inactive, hERG rescue -3, KCNQ1 block inactive, KCNQ1 act inactive and Kir21 block -0.81.
Cn1c(O)c(N=Nc2ccccc2)c2ccccc21 was read as KCNK3 block inactive, KCNK9 inh inactive, hERG rescue 1, KCNQ1 block inactive, KCNQ1 act inactive and Kir21 block 1.6.
Screening COc1ccc(NC(C)C(=O)N/N=C/c2ccccc2OCc2cccc(Br)c2)cc1 (stereo not given) returned KCNK3 block inactive, KCNK9 inh inactive, hERG rescue -10, KCNQ1 block inactive, KCNQ1 act inactive and Kir21 block 0.63.
`O=C(NCC[C@@H]1C[C@@H]2C=C[C@H]1C2)c1cc(COc2ccc(F)cc2F)on1` gave KCNK3 block inactive, KCNK9 inh -21*, hERG rescue -8, KCNQ1 block inactive, KCNQ1 act inactive, Kir21 block 0, KCNK9 block conf 40%*, Kir2-1 spec inactive and HEK293 Tl ctr 38%*.
For Cn1c(CNC(=O)OC(C)(C)C)n[nH]c1=S the results were KCNK3 block inactive, KCNK9 inh inactive, hERG rescue -11, KCNQ1 block inactive, KCNQ1 act inactive and Kir21 block 0.8.
